Measured values as given in ChEMBL document CHEMBL1136745 (J Med Chem, 2003).
Values after ≈ are worked out from the molar mass of the structure shown.

How the values were obtained:
[1] = The octanol/water partition coefficient of [3H]azietomidate; type: physicochemical
How it was run: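 Octanol/water two-phase mixture shaken in amber vial, settled 12 h, radiolabel partition measured.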

[2] = Solubility in 0.05 M Tris-HCl buffer, pH 7.4; type: physicochemical; conditions: read-out: S
How it was run: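 Excess compound shaken 3 h in 0.05 M Tris-HCl pH 7.4, centrifuged 10000g for 3 min, concentration read at 350 nm.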

[3] = biological target: Nicotinic acetylcholine receptor alpha1/beta1/gamma/delta (Mus musculus, UniProt P02716+P04756+P04760+P09690); assay: Inhibition of recombinant embryonic mouse muscle Nicotinic Acetylcholine Receptor (3 oocytes); type: cell-based, Oocyte
Chain of Nicotinic acetylcholine receptor alpha1/beta1/gamma/delta (P04756 whole entry): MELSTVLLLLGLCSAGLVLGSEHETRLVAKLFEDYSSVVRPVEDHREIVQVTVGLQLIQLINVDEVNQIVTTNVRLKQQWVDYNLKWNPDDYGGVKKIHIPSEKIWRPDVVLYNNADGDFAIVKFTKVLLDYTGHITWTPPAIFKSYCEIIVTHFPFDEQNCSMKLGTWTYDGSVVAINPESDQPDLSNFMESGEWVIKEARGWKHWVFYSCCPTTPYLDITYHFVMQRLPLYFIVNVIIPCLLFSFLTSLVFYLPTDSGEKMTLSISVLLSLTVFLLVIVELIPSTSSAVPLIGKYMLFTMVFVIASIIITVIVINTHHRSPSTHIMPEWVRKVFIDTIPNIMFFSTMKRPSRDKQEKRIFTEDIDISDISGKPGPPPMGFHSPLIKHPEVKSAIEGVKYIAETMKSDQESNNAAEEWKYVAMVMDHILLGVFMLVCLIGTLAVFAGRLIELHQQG
Chain of Nicotinic acetylcholine receptor alpha1/beta1/gamma/delta (P09690 whole entry): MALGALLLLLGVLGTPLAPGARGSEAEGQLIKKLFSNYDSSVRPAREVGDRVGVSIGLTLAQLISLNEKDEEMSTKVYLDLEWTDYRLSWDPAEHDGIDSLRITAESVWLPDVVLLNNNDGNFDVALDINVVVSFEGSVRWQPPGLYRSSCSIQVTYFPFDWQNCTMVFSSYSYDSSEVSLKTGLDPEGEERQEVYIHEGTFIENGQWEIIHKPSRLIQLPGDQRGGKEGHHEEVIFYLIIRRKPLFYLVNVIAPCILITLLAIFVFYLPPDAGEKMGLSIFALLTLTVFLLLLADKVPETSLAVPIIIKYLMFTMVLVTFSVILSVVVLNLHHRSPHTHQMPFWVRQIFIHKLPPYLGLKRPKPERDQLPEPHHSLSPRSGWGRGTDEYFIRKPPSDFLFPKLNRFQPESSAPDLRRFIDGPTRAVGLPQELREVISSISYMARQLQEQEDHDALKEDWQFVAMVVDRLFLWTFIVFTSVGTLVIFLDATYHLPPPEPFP
Chain of Nicotinic acetylcholine receptor alpha1/beta1/gamma/delta (P02716 whole entry): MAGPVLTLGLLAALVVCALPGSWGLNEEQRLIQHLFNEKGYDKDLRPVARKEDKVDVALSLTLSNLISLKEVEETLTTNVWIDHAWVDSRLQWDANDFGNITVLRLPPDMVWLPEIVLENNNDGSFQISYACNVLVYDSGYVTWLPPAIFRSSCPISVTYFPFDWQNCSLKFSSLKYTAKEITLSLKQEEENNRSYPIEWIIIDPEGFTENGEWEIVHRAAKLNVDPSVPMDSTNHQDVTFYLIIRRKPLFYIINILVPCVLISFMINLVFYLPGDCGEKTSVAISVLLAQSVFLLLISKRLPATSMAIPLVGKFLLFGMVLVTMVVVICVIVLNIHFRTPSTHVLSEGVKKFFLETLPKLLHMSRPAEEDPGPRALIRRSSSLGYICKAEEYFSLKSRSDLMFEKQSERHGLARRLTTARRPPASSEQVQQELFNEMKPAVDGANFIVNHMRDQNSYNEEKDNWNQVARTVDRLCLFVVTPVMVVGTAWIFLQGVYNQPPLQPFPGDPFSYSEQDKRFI
Chain of Nicotinic acetylcholine receptor alpha1/beta1/gamma/delta (P04760 whole entry): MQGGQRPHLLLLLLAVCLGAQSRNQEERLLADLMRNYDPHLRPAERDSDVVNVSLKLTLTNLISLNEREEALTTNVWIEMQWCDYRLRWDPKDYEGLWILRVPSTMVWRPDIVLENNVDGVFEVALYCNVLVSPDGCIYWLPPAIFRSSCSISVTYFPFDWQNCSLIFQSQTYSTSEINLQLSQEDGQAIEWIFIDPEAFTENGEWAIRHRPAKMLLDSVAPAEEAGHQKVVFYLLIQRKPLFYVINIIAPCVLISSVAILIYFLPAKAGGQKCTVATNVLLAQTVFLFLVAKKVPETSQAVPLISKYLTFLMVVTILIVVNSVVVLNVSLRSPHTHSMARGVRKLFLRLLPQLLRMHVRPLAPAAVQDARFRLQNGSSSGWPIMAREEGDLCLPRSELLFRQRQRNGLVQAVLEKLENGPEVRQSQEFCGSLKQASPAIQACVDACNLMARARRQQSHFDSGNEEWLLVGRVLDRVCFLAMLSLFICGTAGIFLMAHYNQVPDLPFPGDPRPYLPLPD
How it was run: (§1)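 Torpedo or embryonic mouse muscle nAChRs in Xenopus oocytes, two-electrode clamp at -70 mV, 20–22 °C, low-Ca ND-96 (0.3 mM CaCl2) without propylene glycol; drug coapplied 5 s with 10 μM acetylcholine after stable response; fit to single-site inhibition equation; reversibility after 5 min wash.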

[4] = biological target: T1, GABA-A receptor; alpha-1/beta-2/gamma-2 (Homo sapiens) (UniProt P14867+P47870+P18507); assay: Maximum response for enhancement of currents elicited by GABA at EC5 (6-12 uM); type: functional
[5] = biological target: T1, GABA-A receptor; alpha-1/beta-2/gamma-2 (Homo sapiens); assay: Hill coefficient for enhancement of currents elicited by GABA at EC5 (6-12 uM); type: functional
[6] = biological target: T1, GABA-A receptor; alpha-1/beta-2/gamma-2 (Homo sapiens); assay: Maximum levels of enhancement of currents from alpha-1-beta-2-gamma-2L-subunit of GABA receptor elicited by low concentrations of GABA; type: functional
[7] = biological target: T2, GABA-A receptor; alpha-1/beta-2/gamma-2 (Homo sapiens, UniProt P14867+P18507+P47870); assay: Inhibition of currents elicited by GABA at EC5 (6-12 uM); type: functional
T2 sequence (P14867 whole entry): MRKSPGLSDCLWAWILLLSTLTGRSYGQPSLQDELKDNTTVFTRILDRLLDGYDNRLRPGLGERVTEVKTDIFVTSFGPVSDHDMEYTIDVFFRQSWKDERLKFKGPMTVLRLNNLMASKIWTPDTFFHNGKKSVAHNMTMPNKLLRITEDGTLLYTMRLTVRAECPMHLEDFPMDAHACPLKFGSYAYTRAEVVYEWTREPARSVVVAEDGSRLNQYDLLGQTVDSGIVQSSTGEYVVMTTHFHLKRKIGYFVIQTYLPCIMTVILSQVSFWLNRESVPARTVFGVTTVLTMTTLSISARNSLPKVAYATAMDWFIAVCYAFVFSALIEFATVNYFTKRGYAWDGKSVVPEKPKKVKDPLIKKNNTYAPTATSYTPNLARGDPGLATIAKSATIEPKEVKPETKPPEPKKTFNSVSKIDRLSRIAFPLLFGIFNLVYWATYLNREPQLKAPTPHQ
T2 sequence (P47870 whole entry): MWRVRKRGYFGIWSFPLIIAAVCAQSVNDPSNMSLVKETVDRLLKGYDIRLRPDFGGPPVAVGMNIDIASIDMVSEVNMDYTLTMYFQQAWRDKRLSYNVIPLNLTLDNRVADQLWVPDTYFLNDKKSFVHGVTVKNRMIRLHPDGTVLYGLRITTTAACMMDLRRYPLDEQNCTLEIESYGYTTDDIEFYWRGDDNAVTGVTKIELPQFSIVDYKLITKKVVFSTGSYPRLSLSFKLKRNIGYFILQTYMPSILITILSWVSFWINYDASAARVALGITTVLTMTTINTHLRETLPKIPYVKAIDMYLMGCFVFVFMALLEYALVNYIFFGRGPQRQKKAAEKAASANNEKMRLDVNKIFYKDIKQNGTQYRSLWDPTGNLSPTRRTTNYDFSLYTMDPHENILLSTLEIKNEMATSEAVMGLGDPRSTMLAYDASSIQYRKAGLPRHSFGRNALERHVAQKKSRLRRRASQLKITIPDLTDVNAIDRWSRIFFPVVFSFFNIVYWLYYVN
T2 sequence (P18507 whole entry): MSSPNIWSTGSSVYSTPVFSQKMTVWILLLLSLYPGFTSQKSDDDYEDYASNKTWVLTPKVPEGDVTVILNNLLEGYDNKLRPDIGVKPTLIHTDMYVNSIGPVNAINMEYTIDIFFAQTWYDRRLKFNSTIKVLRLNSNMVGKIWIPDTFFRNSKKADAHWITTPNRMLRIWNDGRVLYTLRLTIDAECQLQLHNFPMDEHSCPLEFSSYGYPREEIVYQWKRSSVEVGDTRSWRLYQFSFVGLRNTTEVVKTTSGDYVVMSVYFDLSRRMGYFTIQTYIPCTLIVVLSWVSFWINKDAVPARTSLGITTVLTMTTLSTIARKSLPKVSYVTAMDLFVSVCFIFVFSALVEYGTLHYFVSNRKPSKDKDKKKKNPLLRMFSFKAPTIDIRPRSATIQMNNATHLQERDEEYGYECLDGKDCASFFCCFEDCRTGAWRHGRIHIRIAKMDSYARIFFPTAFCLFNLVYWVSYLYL

[8] = biological target: T3, GABA-A receptor; anion channel (Rattus norvegicus) (UniProt O09028+P15431+P18506+P18508+P19969+P20236+P23574+P23576+P28471+P28473+P30191+P62813+P63079+P63138+Q91ZM7+Q9ES14); assay: Inhibition of [35S]TBPS binding to rat brain membranes at 100 uM (Range = 80-90%); type: cell membranes; conditions: Membrane
[9] = biological target: GABA-A receptor; anion channel; assay: Inhibition of [35S]TBPS binding to rat brain membranes; type: cell membranes, Membrane
[10] = biological target: T2, GABA-A receptor; alpha-1/beta-2/gamma-2; assay: (§2) Direct activation of Gamma-aminobutyric acid A receptor in the absence of GABA; type: functional
[11] = biological target: T1, GABA-A receptor; alpha-1/beta-2/gamma-2 (Homo sapiens); assay: Maximum activation of Gamma-aminobutyric acid A receptor in the absence of GABA compared to GABA response; type: functional
How it was run: (§3)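 Oocytes expressing GABA_A receptors, two-electrode clamp at -50 mV, 20–22 °C, ND-96 pH 7.6; drug applied without GABA, stocks in 35% propylene glycol (superfusate ≤170 mM). […] Washout up to 15 min.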

Acetylcholine receptor [12] = biological target: T4, Acetylcholine receptor (Torpedo californica, UniProt P02710+P02712+P02714+P02718); assay: (§4) Inhibition of currents when compound wascoapplied with acetylcholine to recombinant Torpedo nAcChoR (from 6 oocytes); type: cell-based, Oocyte; how it was run: as §1
T4 sequence (P02710 whole entry): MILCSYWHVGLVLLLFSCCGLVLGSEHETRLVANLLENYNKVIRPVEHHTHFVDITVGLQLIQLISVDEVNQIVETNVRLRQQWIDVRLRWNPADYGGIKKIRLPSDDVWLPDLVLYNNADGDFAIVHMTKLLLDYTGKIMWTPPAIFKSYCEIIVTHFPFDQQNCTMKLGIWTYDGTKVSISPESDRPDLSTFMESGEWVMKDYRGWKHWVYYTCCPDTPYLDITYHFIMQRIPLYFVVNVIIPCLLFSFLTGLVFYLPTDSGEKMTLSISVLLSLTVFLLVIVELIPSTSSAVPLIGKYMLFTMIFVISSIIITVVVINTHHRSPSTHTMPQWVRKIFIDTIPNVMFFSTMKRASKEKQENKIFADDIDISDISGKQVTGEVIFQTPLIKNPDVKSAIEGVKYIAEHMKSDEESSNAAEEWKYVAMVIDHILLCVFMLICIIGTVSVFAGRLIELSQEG
T4 sequence (P02712 whole entry): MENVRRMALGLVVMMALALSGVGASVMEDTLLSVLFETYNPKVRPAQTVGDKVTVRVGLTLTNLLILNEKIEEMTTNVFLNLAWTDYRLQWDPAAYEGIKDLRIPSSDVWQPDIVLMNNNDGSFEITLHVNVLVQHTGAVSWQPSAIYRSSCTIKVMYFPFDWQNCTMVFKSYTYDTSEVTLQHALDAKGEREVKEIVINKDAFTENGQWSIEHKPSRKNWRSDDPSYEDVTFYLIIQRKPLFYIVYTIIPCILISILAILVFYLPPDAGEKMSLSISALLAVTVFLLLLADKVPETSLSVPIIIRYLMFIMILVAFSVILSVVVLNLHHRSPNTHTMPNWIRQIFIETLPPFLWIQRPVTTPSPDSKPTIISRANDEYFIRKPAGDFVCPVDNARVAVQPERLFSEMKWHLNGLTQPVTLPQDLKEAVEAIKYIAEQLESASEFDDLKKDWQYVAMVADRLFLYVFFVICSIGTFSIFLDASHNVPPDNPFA
T4 sequence (P02718 whole entry): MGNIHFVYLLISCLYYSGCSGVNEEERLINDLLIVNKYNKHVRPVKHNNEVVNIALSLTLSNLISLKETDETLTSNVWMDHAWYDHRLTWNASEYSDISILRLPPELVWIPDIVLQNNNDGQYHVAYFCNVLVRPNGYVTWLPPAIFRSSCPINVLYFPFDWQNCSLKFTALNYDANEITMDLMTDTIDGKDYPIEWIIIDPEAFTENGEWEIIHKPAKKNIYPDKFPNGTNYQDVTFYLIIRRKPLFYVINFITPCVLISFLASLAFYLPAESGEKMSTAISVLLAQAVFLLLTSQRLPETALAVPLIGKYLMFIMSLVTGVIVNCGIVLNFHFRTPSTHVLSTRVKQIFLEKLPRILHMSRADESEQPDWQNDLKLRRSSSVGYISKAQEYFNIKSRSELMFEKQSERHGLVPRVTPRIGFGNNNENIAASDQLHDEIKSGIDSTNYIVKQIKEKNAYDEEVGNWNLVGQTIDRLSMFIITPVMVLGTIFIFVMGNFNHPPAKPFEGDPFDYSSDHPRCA
T4 sequence (P02714 whole entry): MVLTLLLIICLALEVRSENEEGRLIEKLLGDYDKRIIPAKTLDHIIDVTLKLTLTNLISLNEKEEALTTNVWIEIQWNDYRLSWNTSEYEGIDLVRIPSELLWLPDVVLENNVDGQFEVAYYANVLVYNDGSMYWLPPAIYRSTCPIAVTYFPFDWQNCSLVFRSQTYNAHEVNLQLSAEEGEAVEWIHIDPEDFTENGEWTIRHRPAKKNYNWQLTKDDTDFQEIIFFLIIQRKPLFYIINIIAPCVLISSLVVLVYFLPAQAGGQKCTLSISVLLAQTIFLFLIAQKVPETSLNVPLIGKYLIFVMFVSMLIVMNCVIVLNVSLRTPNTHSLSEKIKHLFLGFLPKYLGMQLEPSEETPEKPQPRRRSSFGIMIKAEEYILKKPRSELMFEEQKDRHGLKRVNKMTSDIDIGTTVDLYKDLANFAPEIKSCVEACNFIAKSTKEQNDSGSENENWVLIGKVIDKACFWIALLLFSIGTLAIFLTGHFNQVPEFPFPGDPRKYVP

[13] = Anesthetic potency, Concentration for loss of righting reflexes (LORR) in Xenopus tadpoles; type: functional, frog
How it was run: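 Pre-limb bud Xenopus tadpoles (1.5–2 cm), groups of 5–10 in oxygenated 5 mM Tris-HCl pH 7.4, low light; drug from buffer or ethanol stock (final ethanol ≤5 mM). Tipped at 30–40 min; no righting within 5 s = LORR. Pooled groups of 10–20; quantal curves by Waud method; SD reported.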

[14] = biological target: T2, GABA-A receptor; alpha-1/beta-2/gamma-2; assay: Ability to enhance currents from alpha-1-beta-2-gamma-2L-subunit of GABA receptor elicited by low concentrations of GABA; type: functional
[15] = biological target: T2, GABA-A receptor; alpha-1/beta-2/gamma-2; assay: Enhancement of currents elicited by GABA at EC5 (6-12 uM); type: functional
Acetylcholine receptor [16] = biological target: T4, Acetylcholine receptor; assay: as §4; type: functional, cell-based, Oocyte; how it was run: as §1
[17] = Anesthetic potency, Concentration for loss of righting reflexes (LORR) in Rana temporaria; type: functional, frog
Torpedo = assay: Concentration that reduced photoincorporation of [3H]azietomidate into the alpha and beta subunits of the nAcChoR in membranes of Torpedo electric organ; type: functional
How it was run: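 Torpedo californica nAChR-rich membranes, 2 mg/mL in Torpedo saline pH 7.0 with 1 mM oxidized glutathione, with 0.9 μM [3H]azietomidate, ± 300 μM carbamylcholine, ± R-etomidate; irradiated at 4 °C, 6 min at 254 nm or 25 min at 365 nm; 8% SDS-PAGE, fluorography, excised bands counted by scintillation.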

[18] = biological target: T1, GABA-A receptor; alpha-1/beta-2/gamma-2 (Homo sapiens); assay: as §2; type: functional; how it was run: as §3
[19] = biological target: T1, GABA-A receptor; alpha-1/beta-2/gamma-2 (Homo sapiens); assay: Maximum activation of Gamma-aminobutyric acid A receptor in the absence of GABA compared to 1 mM GABA; type: functional; how it was run: as §3
[20] = biological target: T3, GABA-A receptor; anion channel (Rattus norvegicus); assay: Inhibition of [35S]TBPS binding to rat brain membranes at 100 uM; type: cell membranes; conditions: Membrane
[21] = biological target: T1, GABA-A receptor; alpha-1/beta-2/gamma-2 (Homo sapiens); assay: Maximum activation of Gamma-aminobutyric acid A receptor compared to maximal control GABA current at >320 uM; type: functional

SMILES: CC(c1ccccc1)n1cncc1C(=O)OCCC1(C)N=N1 (stereo unspecified) [AZIETOMIDATE]
- Partition coefficient [1]: 3600
- solubility [2]: 540 µM (≈ 161 µg/mL)
- IC50 [3]: 25 µM

SMILES: C[C@H](c1ccccc1)n1cncc1C(=O)OCCC1(C)N=N1
- Max response [4]: 94%
- nH [5]: 1.5
- Emax [6]: 127%
- IC50 [7]: 104 µM
- inhibition [8]: < 90%
- IC50 [9]: 4.9 µM
- EC50 [10]: 37 µM
- Emax [11]: 14%
- IC50 (Acetylcholine receptor [12]): 23 µM
- EC50 [13]: 2.2 µM
- EC50 [14]: 1.2 µM
- EC50 [15]: 2 µM

SMILES: CCOC(=O)c1cncn1[C@H](C)c1ccccc1 [ETOMIDATE]
- Max response [4]: 110%
- nH [5]: 1.2
- Emax [6]: 127%
- Emax [11]: 18%
- IC50 [3]: 50 µM
- IC50 (Acetylcholine receptor [16]): 41 µM
- EC50 [17]: 3.4 µM
- Concentration (Torpedo): 300 µM
- EC50 [13]: 2.3 µM

SMILES: CCOC(=O)c1cncn1[C@@H](C)c1ccccc1 [S-ETOMIDATE]
- Max response [4]: 110%
- nH [5]: 1.9
- Concentration [18]: 100 µM
- Emax [19]: 2.9%
- EC50 [17]: 57 µM

SMILES: C[C@@H](c1ccccc1)n1cncc1C(=O)OCCC1(C)N=N1
- Max response [4]: 94%
- nH [5]: 1.6
- IC50 [7]: 66.3 µM
- inhibition [20]: 60%
- Emax [21]: 0.5%
- EC50 [13]: 14 µM
- EC50 [15]: 20 µM
